Published values gathered from unrelated publications.
Compare with care: the assays were run in different laboratories.
CDK14: Cyclin-dependent kinase 14 (CDK14, Homo sapiens, UniProt O94921)
CDK14 with cyclin Y: Cyclin-dependent kinase 14, with cyclin Y (CDK14, Homo sapiens, UniProt O94921)

| SMILES | target | test | conditions | endpoint | result |
| --- | --- | --- | --- | --- | --- |
| Cc1ccc(NC(=O)c2ccnc(C(F)(F)F)c2)cc1-c1cc(OCCO)nc(N2CCOCC2)c1 | CDK14 | binding, competition with immobilised ligand | 1 µM | remaining binding | 100% |
| COc1ccc2oc(-c3ccc4nc(N)oc4c3)c/c(=N\c3ccccc3NC(=O)CCN)c2c1 | CDK14 with cyclin Y | binding | 1 µM | remaining binding | 100% |
| C1=C/COCc2cc(ccc2OCCN2CCCC2)Nc2nccc(n2)-c2cccc(c2)COC/1 | CDK14 | cell-free assay | 0.1 µM | remaining signal | 87% |
| CN1CCN(C(=O)c2ccc(NC(=O)Nc3ccc(N(C)c4ccnc(Nc5ccc(CS(C)(=O)=O)cc5)n4)cc3)cc2)CC1 | CDK14 | binding, competition with immobilised ligand | 1 µM | remaining binding | 81% |
| CC#CC(=O)N1CCC[C@H]1c1nc(-c2ccc(C(=O)Nc3ccccn3)cc2)c2c(N)nccn12 | CDK14 | enzyme activity, inhibitor | 1 µM | inhibition | 4% |
| CC(C)S(=O)(=O)c1ccc2nccc(Nc3ccc4sc(C5CCCC5)nc4c3)c2c1 | CDK14 with cyclin Y | enzyme activity, inhibitor | 1 µM | activity vs control | 110% |
| CO[C@@H]1[C@H](N(C)C(=O)c2ccccc2)C[C@H]2O[C@]1(C)n1c3ccccc3c3c4c(c5c6ccccc6n2c5c31)C(=O)NC4 | CDK14 | enzyme activity, inhibitor | 1 µM | inhibition | 0% |
| CCCCC(=O)Nc1ccc(-c2ccc3ncn(CCC)c(=O)c3c2)cn1 | CDK14 | binding, competition with immobilised ligand | 0.5 µM | remaining binding | 100% |
